Experimental data from ChEMBL document CHEMBL5154797 (Eur J Med Chem, 2022).
pEC50, pKd: −log10 of the molar value. Activity calls are given as the source filed them. The calls are words filed in the database; no cut-off is given here.

Tests used:
Lyssavirus rabies [1] = assay: Antirabies activity against rabies CVS infected in golden hamster BSR cells preincubated for 1 hr followed by mixing of cells measured after 24 hrs by inverted fluorescence microscope analysis; format: functional, organism-based
[2] = Cytotoxicity against golden hamster BSR cells assessed as reduction in cell viability incubated for 24 hrs by microplate luminometer method; format: toxicity, cell-based, Mesocricetus auratus; details: for CC50: bsr, 24 h; for CC50 at 24 h: BSR cells
Summary of the method: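 BSR cells given serial dilutions from 200 μM, with medium in place of virus. After 24 h at 37 °C, viability was read by luminometer and CC50 calculated.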

SARS-CoV-2 = assay: Antiviral activity against S-protein based pseudotyped SARS-CoV-2 infected in Huh7 cells measured after 24 hrs by bright-Glo luciferase assay; format: functional, organism-based; details: Severe acute respiratory syndrome coronavirus 2, Huh-7, 24 h
Summary of the method: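 Serial dilutions from 200 μM were held with pseudotyped SARS-CoV-2 (1.3 × 10^4 TCID50) at 37 °C for 1 h, then mixed with Huh7 cells (2000 cells/well) and incubated 24 h. EC50 was calculated from bioluminescence intensity.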

[3] = Selectivity index, ratio of CC50 for cytotoxicity against golden hamster BSR cells to EC50 for antirabies activity against Rabies virus infected in golden hamster BSR cells; format: toxicity, cell-based; details: read-out: Selectivity Index
Huh-7 = assay: Cytotoxicity against human HuH-7 cells assessed as reduction in cell viability incubated for 24 hrs by microplate reader assay; format: functional
[4] = Selectivity index, ratio of CC50 for cytotoxicity against human Huh7 cells to EC50 for antiviral activity against S-protein based pseudotyped SARS-CoV-2 infected in Huh7 cells; format: functional
[5] = Acute toxicity in Kunming mouse assessed as lethal dose administered orally measured after 7 days; details: in vivo, 800 mg/kg, route po, time 7 day
Summary of the method: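 Female Kunming mice (20.0 ± 1.0 g), 6 per group, randomly assigned. Single oral dose of 0, 200, 400, 600 or 800 mg•kg−1, with ddH2O as control. Body weight, behaviour and survival monitored for 7 days.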

Lyssavirus rabies [6] = assay: Antirabies activity against rabies CVS infected in golden hamster BSR cells assessed as inhibition of viral growth at 25 uM treated 1 hr post infection measured after 23 hrs by measuring luciferase signal; format: functional, organism-based; details: time 24.0 hrs
Spike glycoprotein = Spike glycoprotein (Severe acute respiratory syndrome coronavirus 2, UniProt P0DTC2); assay: Binding affinity to SARS-CoV-2 spike protein assessed as Kd by SPR analysis
[7] = Binding affinity to rabies recombinant GST-His-tagged G-glycoprotein protein (20 to 459 AA residues) expressed in Escherichia coli BL21 (DE3) cells assessed as Kd treated for 60 secs followed dissociation time of 120 secs by SPR analysis; set-up: species or system Lyssavirus rabies
Summary of the method: (§1)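 Biacore SPR with PBS-P as sample and running buffer. Target protein was amine-coupled to a CM5 chip in sodium acetate pH 4.0. Compound dilution series flowed at 30 μL/min, with 60 s contact and 120 s dissociation. Reference flow cell and blank cycle responses were subtracted.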

[8] = target: Spike glycoprotein (Severe acute respiratory syndrome coronavirus 2) (UniProt P0DTC2); assay: Binding affinity to SARS-CoV-2 spike protein at 0.16 to 5 uM by SPR analysis; details: dose 0.16-5 µM, DDE = dose-dependent effect; summary of the method: as §1

Structure (SMILES)	pEC50 (Lyssavirus rabies [1])	CC50 [2] [µM]	pEC50 (SARS-CoV-2)	selectivity ratio [3]	CC50 (Huh-7) [µM]	Selectivity Index [4]	CC50 at 24 h [2] [µM]	LD50 at 168 h [5] [mg/kg]	Activity (Lyssavirus rabies [6])	pKd (Spike glycoprotein)	pKd [7]	Activity [8]
COc1ccc(Nc2cc3nc4ccccc4n(-c4ccc(Cl)cc4)c-3c/c2=N\C(C)C)cn1	5.64	35.4	3.82	15.5	> 267	>1.7	–	–	–	–	–	–
CCC/N=c1\cc2n(-c3ccc(Cl)cc3)c3ccccc3nc-2cc1Nc1ccc(Cl)cc1	4.60	–	4.41	13	107	2.7	323	–	–	–	–	–
CC(C)/N=c1\cc2n(-c3ccc(Cl)cc3)c3ccccc3nc-2cc1Nc1ccc(F)cc1	5.34	–	4.84	61.7	40.6	2.8	281	–	–	–	–	–
CC(C)/N=c1\cc2n(-c3ccccc3)c3ccccc3nc-2cc1Nc1ccccc1	4.97	–	4.76	30.1	177	10.2	323	–	–	–	–	–
CC(C)/N=c1\cc2n(-c3ccccc3)c3ccccc3nc-2cc1NCc1ccc(F)cc1	5.72	17.3	> 5.00	9.1	29.6	>2.9	–	–	–	–	–	–
N=c1cc2n(-c3ccc(Cl)cc3)c3ccccc3nc-2cc1Nc1ccc(Cl)cc1	4.69	35.4	–	1.7	–	–	–	–	–	–	–	–
COc1ccc(-n2c3c/c(=N\C4CCC(OC)CC4)c(Nc4ccc(F)cc4)cc-3nc3ccccc32)cn1 (stereo not drawn)	5.59	84.4	> 5.00	33.1	51.3	>5.1	–	–	–	–	–	–
COc1ccc(Nc2cc3nc4ccccc4n(-c4ccc(Cl)cc4)c-3c/c2=N\C(C)C)cc1	5.16	130	4.78	19	88.9	5.4	–	–	–	–	–	–
COc1ccc(-n2c3c/c(=N\C(C)C)c(Nc4ccc(F)cc4)cc-3nc3ccccc32)cn1	5.85	–	> 5.00	229	88.9	>8.9	323	800	Active	–	–	–
N=c1cc2n(-c3ccccc3)c3ccccc3nc-2cc1NCc1ccccc1	4.45	–	–	1	–	–	35.4	–	–	–	–	–
Clc1ccc(Nc2cc3nc4ccccc4n(-c4ccc(Cl)cc4)c-3c/c2=N\C2CC2)cc1	4.64	–	3.85	14.2	> 267	>1.9	–	–	–	–	–	–
COc1ccc(-n2c3c/c(=N\C(C)C)c(Nc4ccccc4)cc-3nc3ccccc32)cn1	4.91	–	> 5.00	26.3	< 10	–	323	–	–	–	–	–
CC(C)/N=c1\cc2n(-c3ccc(Cl)cc3)c3ccccc3nc-2cc1Nc1ccccc1	5.07	185	4.39	21.9	154	3.8	–	–	–	–	–	–
CCC/N=c1\cc2n(-c3ccccc3)c3ccccc3nc-2cc1Nc1ccccc1	6.12	14.4	> 5.00	19	35.6	>3.5	–	–	–	–	–	–
COc1ccc(-n2c3c/c(=N\C4CC4)c(Nc4ccc(F)cc4)cc-3nc3ccccc32)cn1	4.88	107	4.48	8.1	88.9	2.7	–	–	–	–	–	–
CCC/N=c1\cc2n(-c3ccc(OC)nc3)c3ccccc3nc-2cc1Nc1ccc(F)cc1	5.85	107	> 5.00	76.4	< 10	–	–	–	–	–	–	–
COc1ccc(-n2c3c/c(=N\C(C)C)c(Nc4ccc(Cl)cc4)cc-3nc3ccccc32)cn1	5.30	107	> 5.00	21.3	51.3	>5.1	–	–	–	–	–	–

Structure (SMILES)	pEC50 (Lyssavirus rabies [1])	CC50 [2] [µM]	pEC50 (SARS-CoV-2)	selectivity ratio [3]	CC50 (Huh-7) [µM]	Selectivity Index [4]	CC50 at 24 h [2] [µM]	LD50 at 168 h [5] [mg/kg]	Activity (Lyssavirus rabies [6])	pKd (Spike glycoprotein)	pKd [7]	Activity [8]
COc1ccc(-n2c3c/c(=N\C(C)C)c(Nc4cccc(F)c4)cc-3nc3ccccc32)cn1	5.84	–	4.84	223	88.9	6.1	–	800	Active	5.60	6.14	Dde
CC(C)/N=c1\cc2n(-c3ccc(F)cc3)c3ccccc3nc-2cc1Nc1ccc(F)cc1	5.64	–	4.09	134	267	3.3	314	–	–	–	–	–
Fc1ccc(Nc2cc3nc4ccccc4n(-c4ccc(Cl)cc4)c-3c/c2=N\C2CC2)cc1	5.16	–	4.87	47.1	16.7	1.2	–	–	–	–	–	–
CC(C)/N=c1\cc2n(-c3ccc(Cl)cc3)c3ccccc3nc-2cc1Nc1ccc(OC(F)(F)F)cc1	5.75	–	5.00	182	38.4	3.8	–	–	–	–	–	–
COc1ccc(Nc2cc3nc4ccccc4n(-c4ccc(OC)nc4)c-3c/c2=N\C(C)C)cc1	4.88	–	> 5.00	24.5	17.1	>1.7	323	–	–	–	–	–
CC(C)/N=c1\cc2n(-c3ccccc3)c3ccccc3nc-2cc1NCc1ccccc1	5.85	107	> 5.00	76.4	< 10	–	–	–	–	–	–	–
CC(C)/N=c1\cc2n(-c3ccc(F)cc3)c3ccccc3nc-2cc1Nc1ccc(Cl)cc1	5.40	–	4.53	55.6	17	0.6	223	–	–	–	–	–
COc1ccc(Nc2cc3nc4ccccc4n(-c4ccc(Cl)cc4)c-3cc2=N)c(OC)c1	4.45	–	4.79	1	16.6	1	–	–	–	–	–	–
N=c1cc2n(-c3ccc(Cl)cc3)c3ccccc3nc-2cc1Nc1ccccc1	4.69	35.4	> 5.00	1.7	< 10	–	–	–	–	–	–	–
COc1ccc(Nc2cc3nc4ccccc4n(-c4ccc(Cl)cc4)c-3cc2=N)cc1	3.97	–	3.81	1	> 267	>1.7	–	–	–	–	–	–
CC(C)/N=c1\cc2n(-c3ccc(Cl)cc3)c3ccccc3nc-2cc1Nc1ccc(Cl)cc1 [CLOFAZIMINE]	5.64	–	5.00	–	44.7	–	323	–	–	–	6.55	–
COc1ccc(Nc2cc3nc4ccccc4n(-c4ccccc4)c-3c/c2=N\C(C)C)cn1	5.30	107	4.87	21.2	22.7	1.7	–	–	–	–	–	–
COc1ccc(Nc2cc3nc4ccccc4n(-c4ccc(Cl)cc4)c-3c/c2=N\C(C)C)c(OC)c1	5.16	120	> 5.00	17.6	13.5	>1.3	–	–	–	–	–	–
CC(C)/N=c1\cc2n(-c3ccccc3)c3ccccc3nc-2cc1Nc1ccc(Cl)cc1	5.72	42.6	> 5.00	22.4	16.1	>1.6	–	–	–	–	–	–
CC(C)/N=c1\cc2n(-c3ccc(Cl)cc3)c3ccccc3nc-2cc1NCc1ccc(Cl)cc1	6.12	93.1	4.91	123	16.1	1.3	–	–	–	–	–	–
CCC/N=c1\cc2n(-c3ccc(Cl)cc3)c3ccccc3nc-2cc1Nc1ccc(F)cc1	5.78	54.5	4.99	32.6	14.9	1.5	–	–	–	–	–	–
